Shown are actives, neighbours in structure and some others; about 1.9% of the full set was active somewhere.
PGC1a acetyl inh = lowers PGC1a acetylation signal in U2OS cells; AlphaScreen anti-acetyl-lysine; with virally co-expressed GCN5 acetyltransferase; inhibition, % at 15.6 µM; actives 0.17% (n = 350,000); AID 651687;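 active means every replicate shows inhibition of at least 40%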;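 further: 0% = neutral control wells and 100% = positive control wells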
CFTR F508del cor = CFTR F508del correction in bronchial cells. CFBE cells, YFP halide quenching; stimulated with forskolin plus potentiator P3; % fluorescence drop versus neutral controls. activity (quench increase), % at 7.58 µM. actives 0.36% (n = 350,000). AID 720511;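 active means mean added fluorescence quench of at least 8% versus neutral control, with both replicates also reaching 8%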;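 further: cells transiently co-express mutant CFTR-F508del with the halide-sensitive YFP; corrector assay measuring rescue of mutant channel to the surface after 24 h compound exposure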
Cneo AK release = causes C. neoformans cell lysis. actives 0.2% (n = 360,000). adenylate kinase release luminescence, 4 h; normalised: neutral wells 0, clomiphene wells 100. lysis activity, % at 15 µM;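 active means mean lysis activity across replicates of at least 80%, whatever share of replicates individually reach that level; inactive means mean lysis activity below 80%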
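Assay system: Cryptococcus neoformans yeast cells / Dosing: single-point compound dose / Timing: 4 h at 37 °C static, read 1 h later / Measured by: luminescence of released adenylate kinase using an AK detection reagent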
FN deposition inh = fibronectin deposition inhibition. AH1F fibroblasts, Alexa488-fibronectin deposition fluorescence, overnight. inhibition, % at 12.6 µM. actives 0.086% (n = 350,000). AID 743247;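 active means mean inhibition across replicates of 30% or more, regardless of how many single replicates reach that level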;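 further: positive control wells lacked labelled fibronectin entirely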
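Assay system: AH1F fibroblasts assembling fluorescent fibronectin matrix; Amount: 10000 AH1F cells per well; Buffer or medium: DMEM, 2% serum; Probe or stimulus: Alexa488-fibronectin, 24 nM final in well; Doses: single compound dose, delivered by pin transfer; Incubation: 1 h adhesion, overnight exposure; Measured by: fluorescence 485/525 nm; Read-out: fibronectin deposition inhibition.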
XiGFP reactiv = X-chromosome reactivation activator; XiGFP mouse fibroblasts, % GFP-positive cells imaging, 3 d; cells co-treated with 5-aza-dC sensitizer; scaled so ellipticine positive control = 100%; activation, % at 7.58 µM; actives 0.055% (n = 360,000); AID 743238;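 active means mean normalized replicate activation at least 10% and every replicate at or above 10%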;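 further: 0% = median of on-plate neutral control wells and 100% = ellipticine 6 µM median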
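assay system = SV40-immortalized XiGFP fibroblast cells, line 68-5-11 | buffer or medium = DMEM plus 5-aza-dC sensitizer | doses = single-point pinned compound dosing | times = 3-day compound exposure, then 15 min fixation at room temperature | benchmarks = positive control ellipticine, 6 µM final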
DENV2 CPE = inhibitors of DENV2 cytopathic effect | CPE inhibition, % at 9.99 µM | AID 651640 | DENV2-infected cells, cytopathic effect rescue, plate reader | actives 1.7% (n = 350,000); in the data active means CPE inhibition above about 20%, passing the limit was not always enough; tested in BHK-21 cells;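 further: 0% = median of neutral control wells and 100% = median of positive control wells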
Numbers without * were called inactive; ! = repeats disagree.

Screening C[C@@H]1CCCCO[C@@H](CN(C)C(=O)Nc2cccc3ccccc23)[C@H](C)CN([C@H](C)CO)C(=O)c2cc(NC(=O)CCC(F)(F)F)ccc2O1 returned PGC1a acetyl inh -25.1, CFTR F508del cor 4.5, Cneo AK release -16.2, FN deposition inh 3.9, XiGFP reactiv 0.0 and DENV2 CPE 99.1*.
Screening CO[C@H]1CN(C)C(=O)c2ccc(NS(=O)(=O)c3cccc(F)c3)cc2OC[C@H](C)NC[C@@H]1C returned PGC1a acetyl inh 9.6, CFTR F508del cor -0.8, FN deposition inh 12.2, XiGFP reactiv -0.1 and DENV2 CPE 3.8.
`O=C(N[C@@H]1CC[C@@H](CCNC(=O)C2CCCCC2)O[C@@H]1CO)c1ccncc1` gave PGC1a acetyl inh 20.0, CFTR F508del cor -2.7, Cneo AK release 0.1, FN deposition inh -3.9, XiGFP reactiv 0.0 and DENV2 CPE -9.3.
For C[C@@H]1CN([C@H](C)CO)C(=O)CCCn2nncc2CO[C@@H]1CN(C)S(=O)(=O)c1ccc(Oc2ccccc2)cc1 the results were PGC1a acetyl inh -4.9, CFTR F508del cor 4.3, Cneo AK release 0.4, FN deposition inh 16.3, XiGFP reactiv 0.1 and DENV2 CPE -12.7.
Screening CCS(=O)(=O)N1CC2(C1)[C@@H](c1ccccc1)[C@H](CO)N2Cc1ccccn1 returned PGC1a acetyl inh -2.6, CFTR F508del cor 1.1, FN deposition inh -0.1, XiGFP reactiv 0.1 and DENV2 CPE 21.7*.
Screening C[C@@H]1CN([C@@H](C)CO)C(=O)Cc2cc(NC(=O)Cc3cn(C)c4ccccc34)ccc2O[C@@H]1CN(C)Cc1ccc(C(F)(F)F)cc1 returned PGC1a acetyl inh -6.4, CFTR F508del cor 0.0, Cneo AK release 58.8, FN deposition inh -5.5, XiGFP reactiv -1.1 and DENV2 CPE 77.0*.
For CCCCN1C(N)=NC[C@@H]1C(C)O (stereo partly drawn) the results were CFTR F508del cor 1.3, Cneo AK release 2.1, FN deposition inh 5.0, XiGFP reactiv 0.1 and DENV2 CPE 23.0*.
CC(C)NC(=O)N(C)C[C@@H]1Oc2ccc(NS(C)(=O)=O)cc2CC(=O)N([C@H](C)CO)C[C@H]1C was read as PGC1a acetyl inh 4.5, CFTR F508del cor -1.4, Cneo AK release -1.2, XiGFP reactiv 0.1 and DENV2 CPE -1.0.
For CC(=O)N(C)C[C@H]1Oc2ncc(-c3cccc(C#N)c3)cc2C(=O)N([C@@H](C)CO)C[C@@H]1C the results were PGC1a acetyl inh -4.6, Cneo AK release -6.7, FN deposition inh -0.3, XiGFP reactiv 0.6 and DENV2 CPE -2.3.
For CCOc1cc(/C=N\n2nnnc2N)ccc1O the results were PGC1a acetyl inh 7.5, CFTR F508del cor -0.1, Cneo AK release 1.7, FN deposition inh -2.6, XiGFP reactiv 0.2 and DENV2 CPE -5.1.
Screening CO[C@@H]1CN(C)C(=O)c2ccc(NS(=O)(=O)c3cccc(F)c3)cc2OC[C@@H](C)NC[C@@H]1C returned PGC1a acetyl inh -0.1, CFTR F508del cor -1.1, FN deposition inh 20.4, XiGFP reactiv -0.1 and DENV2 CPE 71.2*.
Screening Cc1ccc(S(=O)(=O)N(C)C[C@H]2OCCCC[C@@H](C)Oc3ccc(NS(=O)(=O)c4c(C)noc4C)cc3C(=O)N([C@H](C)CO)C[C@H]2C)cc1 returned PGC1a acetyl inh -19.3, CFTR F508del cor -3.5, Cneo AK release 7.0, FN deposition inh 5.9, XiGFP reactiv 0.1 and DENV2 CPE 20.6*.
For CC(=O)Nc1cccc(C(=O)OCC(=O)NC(=O)NC2CCCC2)c1 the results were PGC1a acetyl inh -1.3, CFTR F508del cor 4.7, Cneo AK release -19.1, FN deposition inh 3.1, XiGFP reactiv 0.2 and DENV2 CPE -4.1.
For CC(C)CC#Cc1ccc([C@@H]2[C@H]3CN(C(=O)Nc4ccccc4)CCCCN3[C@H]2CO)cc1 the results were PGC1a acetyl inh -25.6, CFTR F508del cor 2.6, Cneo AK release 0.5, FN deposition inh -12.9, XiGFP reactiv 0.1 and DENV2 CPE 33.1*.
For COc1ccc(S(=O)(=O)Nc2ccc3c(c2)C(=O)N([C@H](C)CO)C[C@H](C)[C@@H](CN(C)C)O3)cc1 the results were PGC1a acetyl inh 7.2, CFTR F508del cor -0.1, Cneo AK release -3.0, XiGFP reactiv -0.5 and DENV2 CPE 69.5*.
For Cc1ccc(S(=O)(=O)Nc2ccc3c(c2)C(=O)N([C@H](C)CO)C[C@@H](C)[C@@H](CN(C)S(=O)(=O)c2cn(C)cn2)OCCCC[C@H](C)O3)cc1 the results were PGC1a acetyl inh 14.3, CFTR F508del cor 1.2, Cneo AK release 47.4, FN deposition inh -1.4, XiGFP reactiv 0.0 and DENV2 CPE 34.0*.
For O=C(CC1CC1)N1[C@@H]2CN(S(=O)(=O)c3ccccc3)c3ccccc3[C@@H]2[C@@H]1CO the results were PGC1a acetyl inh 4.4, CFTR F508del cor 1.3, Cneo AK release 106.3*, XiGFP reactiv 0.1 and DENV2 CPE -2.3.
`C[C@@H]1CN([C@H](C)CO)C(=O)c2cccc(NS(=O)(=O)c3cn(C)cn3)c2O[C@H]1CN(C)C(=O)Nc1ccc2c(c1)OCO2` gave PGC1a acetyl inh 10.1, CFTR F508del cor 1.6, Cneo AK release -1.7, XiGFP reactiv 0.0 and DENV2 CPE 72.4*.
For COc1cccc(-c2ccc3c(c2)O[C@@H](CN(C)C(=O)c2ccccc2F)[C@@H](C)CN([C@H](C)CO)S3(=O)=O)c1 the results were PGC1a acetyl inh -36.1, CFTR F508del cor 0.1, Cneo AK release 2.8, XiGFP reactiv 0.0 and DENV2 CPE -0.1.
Screening O=C(c1cccnc1)N1C[C@@H]2N[C@H](C1)C2c1ccc(-c2cccnc2)cc1 (stereo partly drawn) returned PGC1a acetyl inh -2.9, CFTR F508del cor -1.0, FN deposition inh -8.9, XiGFP reactiv 0.2 and DENV2 CPE 2.5.
`CCN1/C(=C/c2ccc3cc(C)cc(C)c3[n+]2CC)Sc2cc(C)ccc21` gave CFTR F508del cor 65.0*, Cneo AK release -2.6, FN deposition inh -6.4, XiGFP reactiv 109.6* and DENV2 CPE 2.7.
Screening N#C[C@H]1[C@H](c2ccc(-c3ccccc3F)cc2)[C@H](CO)N1C(=O)C1CCC1 returned PGC1a acetyl inh -21.2, CFTR F508del cor -2.3, Cneo AK release 45.3, FN deposition inh 6.9, XiGFP reactiv 0.0 and DENV2 CPE 1.2.
For CC(C)(O)/C=C/C[C@](C)(O)C1CC[C@]2(C)C1[C@H](O[C@H]1O[C@@H](CO)[C@H](O)[C@@H](O)[C@@H]1O)CC1[C@@]3(C)CC[C@H](O)C(C)(C)C3[C@@H](O)C[C@]12C (stereo partly drawn) the results were CFTR F508del cor -4.3, Cneo AK release 0.8, FN deposition inh -2.1, XiGFP reactiv 0.0 and DENV2 CPE 42.1*.
